From ChEMBL document CHEMBL3603808, “Discovery and structure of a new inhibitor scaffold of the autophagy initiating kinase ULK1” (Bioorg Med Chem, 2015)
Blank lines part the entries; values can stand above or below the compound they belong to. The source made the active and inactive calls. No cut-off for these calls is given here.

Experiments:
[1] = target: Calcium/calmodulin-dependent protein kinase type 1 (Homo sapiens) (UniProt Q14012); experiment: Inhibition of CAMK1 (unknown origin) at 250 nM by radioactive filter-binding assay
Summary of the method: (§1)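 Panel profiling of one compound against 50 kinases, carried out in duplicate at the International Centre for Protein Kinase Profiling. Radioactive filter-binding format.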

[2] = species on record: Homo sapiens; experiment: Inhibition of Aurora (unknown origin) at 250 nM by radioactive filter-binding assay; summary of the method: as §1
[3] = target: Insulin-like growth factor 1 receptor (Homo sapiens) (UniProt P08069); experiment: Inhibition of IGF1R (unknown origin) at 250 nM by radioactive filter-binding assay; summary of the method: as §1
[4] = target: Dual specificity tyrosine-phosphorylation-regulated kinase 1A (Homo sapiens) (UniProt Q13627); experiment: Inhibition of DYRK1A (unknown origin) at 250 nM by radioactive filter-binding assay; summary of the method: as §1
[5] = target: Mitogen-activated protein kinase kinase kinase 7 (Homo sapiens) (UniProt O43318); experiment: Inhibition of TAK1 (unknown origin) at 250 nM by radioactive filter-binding assay; summary of the method: as §1
[6] = target: Interleukin-1 receptor-associated kinase 4 (Homo sapiens) (UniProt Q9NWZ3); experiment: Inhibition of IRAK4 (unknown origin) at 250 nM by radioactive filter-binding assay; summary of the method: as §1
[7] = target: Serine/threonine-protein kinase D1 (Homo sapiens) (UniProt Q15139); experiment: Inhibition of PKD1 (unknown origin) at 250 nM by radioactive filter-binding assay; summary of the method: as §1
[8] = target: Tyrosine-protein kinase Lck (Homo sapiens) (UniProt P06239); experiment: Inhibition of LCK (unknown origin) at 250 nM by radioactive filter-binding assay; summary of the method: as §1
[9] = target: MAP/microtubule affinity-regulating kinase 3 (Homo sapiens) (UniProt P27448); experiment: Inhibition of MARK3 (unknown origin) at 250 nM by radioactive filter-binding assay; summary of the method: as §1
[10] = target: Tyrosine-protein kinase SYK (Homo sapiens) (UniProt P43405); experiment: Inhibition of SYK (unknown origin) at 250 nM by radioactive filter-binding assay; summary of the method: as §1
[11] = target: T1, Vascular endothelial growth factor receptor (Homo sapiens) (UniProt P17948+P35916+P35968); experiment: Inhibition of VEGFR (unknown origin) at 250 nM by radioactive filter-binding assay; format: protein assay; summary of the method: as §1
[12] = target: Receptor-interacting serine/threonine-protein kinase 2 (Homo sapiens) (UniProt O43353); experiment: Inhibition of RIPK2 (unknown origin) at 250 nM by radioactive filter-binding assay; summary of the method: as §1
[13] = target: Ribosomal protein S6 kinase alpha-1 (Homo sapiens) (UniProt Q15418); experiment: Inhibition of RSK1 (unknown origin) at 250 nM by radioactive filter-binding assay; summary of the method: as §1
[14] = target: Serine/threonine-protein kinase N2 (Homo sapiens) (UniProt Q16513); experiment: Inhibition of PRK2 (unknown origin) at 250 nM by radioactive filter-binding assay; summary of the method: as §1
[15] = target: Casein kinase I isoform delta (Homo sapiens) (UniProt P48730); experiment: Inhibition of CK1delta (unknown origin) at 250 nM by radioactive filter-binding assay; summary of the method: as §1
[16] = target: Calcium/calmodulin-dependent protein kinase kinase 2 (Homo sapiens) (UniProt Q96RR4); experiment: Inhibition of CAMKKB (unknown origin) at 2 uM by radioactive filter-binding assay; summary of the method: as §1
[17] = target: T2, Serine/threonine-protein kinase ULK1 (Homo sapiens, UniProt O75385); experiment: Inhibition of SUMO-tagged ULK1 (unknown origin) kinase domain expressed in KRX cells using [32P]-gamma-ATP and myelin basic protein substrate incubated for 7 mins; format: cell-based
T2 sequence (O75385 whole entry): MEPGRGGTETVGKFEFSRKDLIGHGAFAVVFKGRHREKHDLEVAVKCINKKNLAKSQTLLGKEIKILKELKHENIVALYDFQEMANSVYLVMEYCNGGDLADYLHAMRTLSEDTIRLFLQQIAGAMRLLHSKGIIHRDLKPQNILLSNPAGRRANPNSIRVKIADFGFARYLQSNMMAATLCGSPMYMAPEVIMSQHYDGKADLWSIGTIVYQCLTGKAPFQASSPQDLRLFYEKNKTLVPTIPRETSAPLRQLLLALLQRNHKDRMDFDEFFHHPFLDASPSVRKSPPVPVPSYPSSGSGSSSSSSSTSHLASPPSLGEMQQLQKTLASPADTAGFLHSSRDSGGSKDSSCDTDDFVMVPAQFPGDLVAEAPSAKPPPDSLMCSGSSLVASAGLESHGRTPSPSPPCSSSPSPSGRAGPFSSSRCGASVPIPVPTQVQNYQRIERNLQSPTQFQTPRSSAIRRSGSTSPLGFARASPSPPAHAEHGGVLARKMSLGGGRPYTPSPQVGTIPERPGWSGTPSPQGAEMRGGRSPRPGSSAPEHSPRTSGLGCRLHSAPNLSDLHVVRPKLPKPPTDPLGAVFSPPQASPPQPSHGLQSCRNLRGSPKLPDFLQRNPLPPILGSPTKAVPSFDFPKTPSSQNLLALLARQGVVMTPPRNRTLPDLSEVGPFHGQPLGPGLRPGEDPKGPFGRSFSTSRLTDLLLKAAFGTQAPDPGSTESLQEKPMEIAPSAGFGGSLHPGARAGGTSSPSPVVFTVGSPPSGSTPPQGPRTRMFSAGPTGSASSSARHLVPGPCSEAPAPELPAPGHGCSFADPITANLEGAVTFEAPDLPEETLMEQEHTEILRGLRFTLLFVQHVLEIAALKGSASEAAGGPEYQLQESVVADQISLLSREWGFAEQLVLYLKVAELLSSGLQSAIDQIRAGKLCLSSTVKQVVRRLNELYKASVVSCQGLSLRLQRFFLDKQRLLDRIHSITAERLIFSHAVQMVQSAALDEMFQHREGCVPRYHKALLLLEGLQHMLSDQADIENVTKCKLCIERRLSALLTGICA
Summary of the method: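 Enzyme at 5 nM with 50 µM cold ATP, 0.05 µCi/µl 32P-γ-ATP and 20 µM myelin basic protein as substrate. Reactions were spotted onto nitrocellulose, washed three times in 1% phosphoric acid, dried and imaged by phosphorimager. IC50 from curve fitting; duplicate.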

[18] = system: HeLa; experiment: Inhibition of autophagy in human HeLa cells assessed as induction of LC3-I protein accumulation at 4 uM incubated for 24 hrs by immunoblotting method; format: functional, cell-based
Summary of the method: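 HeLa cells were grown in DMEM with 10% FBS to about 50% confluency, then given 4 µM compound or DMSO for 24 h. Cold-PBS wash, lysis in TBS pH 7.6 with 1% Triton-X, 0.2% SDS and protease/phosphatase inhibitors. Lysates were protein-normalized and immunoblotted for LC3-I/LC3-II, with actin as loading control.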

[19] = target: Ribosomal protein S6 kinase alpha-1 (Homo sapiens) (UniProt Q15418); experiment: Inhibition of RSK1 (unknown origin) at 2 uM by radioactive filter-binding assay; summary of the method: as §1
[20] = target: T1, Vascular endothelial growth factor receptor (Homo sapiens); experiment: Inhibition of VEGFR (unknown origin) at 2 uM by radioactive filter-binding assay; format: protein assay; summary of the method: as §1
[21] = target: High affinity nerve growth factor receptor (Homo sapiens) (UniProt P04629); experiment: Inhibition of TRKA (unknown origin) at 2 uM by radioactive filter-binding assay; summary of the method: as §1
[22] = target: Tyrosine-protein kinase SYK (Homo sapiens) (UniProt P43405); experiment: Inhibition of SYK (unknown origin) at 2 uM by radioactive filter-binding assay; summary of the method: as §1
[23] = target: Mitogen-activated protein kinase kinase kinase 11 (Homo sapiens) (UniProt Q16584); experiment: Inhibition of MLK3 (unknown origin) at 2 uM by radioactive filter-binding assay; summary of the method: as §1

Sequence of Ribosomal protein S6 kinase alpha-1 (Homo sapiens) (Q15418 whole entry): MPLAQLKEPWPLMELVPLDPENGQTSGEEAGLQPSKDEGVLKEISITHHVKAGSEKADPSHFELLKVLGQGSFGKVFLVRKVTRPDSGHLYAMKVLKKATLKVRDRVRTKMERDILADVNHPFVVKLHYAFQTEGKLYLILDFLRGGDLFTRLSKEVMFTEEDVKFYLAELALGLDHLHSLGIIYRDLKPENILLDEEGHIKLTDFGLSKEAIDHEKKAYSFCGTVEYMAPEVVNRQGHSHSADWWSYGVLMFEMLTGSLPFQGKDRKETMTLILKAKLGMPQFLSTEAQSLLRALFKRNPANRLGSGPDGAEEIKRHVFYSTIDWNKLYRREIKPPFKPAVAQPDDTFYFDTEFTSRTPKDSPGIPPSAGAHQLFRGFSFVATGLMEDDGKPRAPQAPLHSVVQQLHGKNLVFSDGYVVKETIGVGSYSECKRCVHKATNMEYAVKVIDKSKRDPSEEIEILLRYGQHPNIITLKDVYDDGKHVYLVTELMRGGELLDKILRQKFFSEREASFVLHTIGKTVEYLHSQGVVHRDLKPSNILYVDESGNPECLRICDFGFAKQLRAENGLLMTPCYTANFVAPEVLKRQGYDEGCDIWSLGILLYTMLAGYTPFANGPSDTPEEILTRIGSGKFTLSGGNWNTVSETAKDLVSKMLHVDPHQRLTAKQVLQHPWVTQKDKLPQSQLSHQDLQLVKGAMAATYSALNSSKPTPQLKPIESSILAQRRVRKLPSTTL
T1 sequence (P17948 whole entry, looked up): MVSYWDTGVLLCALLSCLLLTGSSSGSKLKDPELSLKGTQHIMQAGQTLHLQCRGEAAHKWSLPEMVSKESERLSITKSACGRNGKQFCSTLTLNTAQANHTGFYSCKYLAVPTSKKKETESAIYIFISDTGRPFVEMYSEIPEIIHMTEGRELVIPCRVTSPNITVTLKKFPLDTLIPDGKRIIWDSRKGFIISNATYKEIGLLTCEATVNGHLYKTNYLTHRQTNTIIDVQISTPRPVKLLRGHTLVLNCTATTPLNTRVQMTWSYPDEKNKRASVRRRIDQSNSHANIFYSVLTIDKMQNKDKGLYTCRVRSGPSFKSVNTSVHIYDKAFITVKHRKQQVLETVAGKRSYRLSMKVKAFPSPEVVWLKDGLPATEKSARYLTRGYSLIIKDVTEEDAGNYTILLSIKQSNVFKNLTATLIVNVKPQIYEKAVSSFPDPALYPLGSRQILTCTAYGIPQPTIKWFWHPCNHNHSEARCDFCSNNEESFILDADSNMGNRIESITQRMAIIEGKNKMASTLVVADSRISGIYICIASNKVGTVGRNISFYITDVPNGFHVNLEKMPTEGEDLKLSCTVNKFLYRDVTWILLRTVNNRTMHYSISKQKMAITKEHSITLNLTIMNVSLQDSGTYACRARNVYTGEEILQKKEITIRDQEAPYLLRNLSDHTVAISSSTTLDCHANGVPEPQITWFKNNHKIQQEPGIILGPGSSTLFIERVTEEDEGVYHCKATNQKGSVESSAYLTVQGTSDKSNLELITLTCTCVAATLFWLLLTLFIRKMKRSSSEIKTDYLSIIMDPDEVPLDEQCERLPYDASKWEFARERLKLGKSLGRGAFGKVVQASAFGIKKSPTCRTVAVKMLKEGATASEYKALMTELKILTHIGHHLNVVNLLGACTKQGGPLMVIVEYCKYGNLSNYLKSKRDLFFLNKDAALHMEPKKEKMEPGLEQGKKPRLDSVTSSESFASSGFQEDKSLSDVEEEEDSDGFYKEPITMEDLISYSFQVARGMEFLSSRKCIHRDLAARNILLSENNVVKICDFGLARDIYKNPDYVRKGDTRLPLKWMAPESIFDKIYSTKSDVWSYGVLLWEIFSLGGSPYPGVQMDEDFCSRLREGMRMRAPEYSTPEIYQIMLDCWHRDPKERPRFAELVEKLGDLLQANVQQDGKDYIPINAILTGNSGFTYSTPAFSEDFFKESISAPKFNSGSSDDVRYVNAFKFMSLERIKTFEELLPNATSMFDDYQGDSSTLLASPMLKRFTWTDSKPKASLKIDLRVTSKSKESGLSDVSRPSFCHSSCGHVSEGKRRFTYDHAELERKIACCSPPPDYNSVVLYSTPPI
T1 sequence (P35916 whole entry, looked up): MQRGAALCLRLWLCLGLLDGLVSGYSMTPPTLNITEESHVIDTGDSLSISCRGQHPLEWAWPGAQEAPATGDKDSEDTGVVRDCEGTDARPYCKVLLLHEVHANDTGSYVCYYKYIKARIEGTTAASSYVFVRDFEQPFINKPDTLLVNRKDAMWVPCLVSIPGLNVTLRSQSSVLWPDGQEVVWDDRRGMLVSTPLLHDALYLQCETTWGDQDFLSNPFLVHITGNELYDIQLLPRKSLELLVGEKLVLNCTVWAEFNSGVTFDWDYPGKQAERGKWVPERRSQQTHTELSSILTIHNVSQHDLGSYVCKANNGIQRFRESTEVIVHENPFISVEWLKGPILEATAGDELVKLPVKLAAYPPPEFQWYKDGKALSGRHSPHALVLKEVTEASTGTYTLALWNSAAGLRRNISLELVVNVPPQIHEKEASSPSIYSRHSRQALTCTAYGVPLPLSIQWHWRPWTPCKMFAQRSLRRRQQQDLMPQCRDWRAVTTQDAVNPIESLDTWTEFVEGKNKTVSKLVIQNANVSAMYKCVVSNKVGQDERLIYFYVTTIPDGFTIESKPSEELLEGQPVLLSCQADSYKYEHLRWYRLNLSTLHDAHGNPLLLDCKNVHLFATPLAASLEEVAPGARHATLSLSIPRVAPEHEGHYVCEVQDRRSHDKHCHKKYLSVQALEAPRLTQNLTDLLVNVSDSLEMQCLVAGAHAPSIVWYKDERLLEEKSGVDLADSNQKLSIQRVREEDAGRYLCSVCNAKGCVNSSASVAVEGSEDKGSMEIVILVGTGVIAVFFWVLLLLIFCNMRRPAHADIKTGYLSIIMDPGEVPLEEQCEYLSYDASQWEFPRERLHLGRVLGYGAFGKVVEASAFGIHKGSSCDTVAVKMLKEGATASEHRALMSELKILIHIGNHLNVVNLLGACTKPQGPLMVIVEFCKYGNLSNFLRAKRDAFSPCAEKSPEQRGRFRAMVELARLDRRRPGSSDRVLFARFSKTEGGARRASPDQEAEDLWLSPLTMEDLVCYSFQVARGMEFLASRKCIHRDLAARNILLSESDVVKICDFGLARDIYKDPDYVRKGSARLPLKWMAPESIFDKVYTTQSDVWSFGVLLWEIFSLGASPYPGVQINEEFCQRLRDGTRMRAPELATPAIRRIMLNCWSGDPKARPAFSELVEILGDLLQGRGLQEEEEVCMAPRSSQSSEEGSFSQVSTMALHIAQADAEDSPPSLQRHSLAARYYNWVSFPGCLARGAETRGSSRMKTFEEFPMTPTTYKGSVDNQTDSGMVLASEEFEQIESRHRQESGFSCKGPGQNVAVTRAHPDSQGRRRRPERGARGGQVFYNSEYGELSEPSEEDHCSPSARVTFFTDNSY
T1 sequence (P35968 whole entry, looked up): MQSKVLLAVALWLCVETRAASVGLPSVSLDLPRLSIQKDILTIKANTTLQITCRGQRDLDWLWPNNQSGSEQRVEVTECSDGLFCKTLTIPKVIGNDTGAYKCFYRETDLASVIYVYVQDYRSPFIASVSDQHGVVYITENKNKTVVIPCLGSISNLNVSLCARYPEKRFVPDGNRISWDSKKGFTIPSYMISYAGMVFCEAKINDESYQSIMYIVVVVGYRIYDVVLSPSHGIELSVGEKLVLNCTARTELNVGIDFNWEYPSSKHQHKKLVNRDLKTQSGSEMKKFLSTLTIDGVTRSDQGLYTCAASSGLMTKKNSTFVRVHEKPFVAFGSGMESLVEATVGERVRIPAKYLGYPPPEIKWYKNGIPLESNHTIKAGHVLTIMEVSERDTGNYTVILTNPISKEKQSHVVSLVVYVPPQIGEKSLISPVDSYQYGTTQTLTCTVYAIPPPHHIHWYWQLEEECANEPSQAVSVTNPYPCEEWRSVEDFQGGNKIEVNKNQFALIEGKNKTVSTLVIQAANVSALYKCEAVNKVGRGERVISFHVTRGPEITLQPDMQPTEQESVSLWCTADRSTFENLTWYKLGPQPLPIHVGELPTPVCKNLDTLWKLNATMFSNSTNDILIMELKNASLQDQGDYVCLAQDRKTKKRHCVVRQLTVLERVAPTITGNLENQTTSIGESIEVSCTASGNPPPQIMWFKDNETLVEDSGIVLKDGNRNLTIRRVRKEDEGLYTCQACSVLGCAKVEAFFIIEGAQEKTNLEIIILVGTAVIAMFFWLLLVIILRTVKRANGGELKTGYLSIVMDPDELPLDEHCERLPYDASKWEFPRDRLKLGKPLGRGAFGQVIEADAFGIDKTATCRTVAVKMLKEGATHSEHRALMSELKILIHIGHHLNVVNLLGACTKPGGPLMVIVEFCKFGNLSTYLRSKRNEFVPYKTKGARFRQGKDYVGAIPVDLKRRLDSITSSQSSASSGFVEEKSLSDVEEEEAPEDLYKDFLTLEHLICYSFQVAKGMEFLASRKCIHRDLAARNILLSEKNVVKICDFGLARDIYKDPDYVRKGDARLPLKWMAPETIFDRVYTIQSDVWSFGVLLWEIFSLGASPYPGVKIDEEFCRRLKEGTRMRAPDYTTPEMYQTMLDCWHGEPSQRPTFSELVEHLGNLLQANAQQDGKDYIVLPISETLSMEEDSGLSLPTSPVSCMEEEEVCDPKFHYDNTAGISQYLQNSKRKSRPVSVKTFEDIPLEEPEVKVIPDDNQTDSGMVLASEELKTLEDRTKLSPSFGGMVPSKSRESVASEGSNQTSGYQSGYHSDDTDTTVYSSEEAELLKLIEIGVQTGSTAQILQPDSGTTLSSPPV

inhibition [1]: > 80%
inhibition [2]: > 80%
inhibition [3]: > 80%
inhibition [4]: > 80%
inhibition [5]: > 80%
inhibition [6]: > 80%
inhibition [7]: > 80%
inhibition [8]: > 80%
inhibition [9]: > 80%
inhibition [10]: > 80%
inhibition [11]: > 80%
inhibition [12]: > 80%
inhibition [13]: > 80%
inhibition [14]: > 80%
inhibition [15]: > 80%
Compound: c1ccc2c(Nc3cc(C4CCC4)[nH]n3)nc(Nc3ccc4[nH]cnc4c3)nc2c1

inhibition [16]: > 80%
IC50 [17]: 120 nM
inhibition [19]: > 80%
inhibition [20]: > 80%
inhibition [21]: > 80%
inhibition [22]: > 80%
inhibition [23]: > 80%
Compound: NCCCNc1nc(Nc2cccc(NC(=O)N3CCCC3)c2)ncc1I
Activity [18]: Active
